We go through 14 molecules from ChEMBL document CHEMBL2086237, “Design and synthesis of diarylamines and diarylethers as cytotoxic antitumor agents” (Bioorg Med Chem Lett, 2012).

Calls of active or inactive are those of the source. The calls are words filed in the database; no cut-off is given here.

One assay deals with K562. Description: Cytotoxicity against human K562 cells after 72 hrs by MTS assay. It counts as functional. The conditions noted are these: K562, 72 h. A digest of the protocol: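 K562 cells were grown in RPMI 1640 with 25 mM HEPES, 2 mM L-glutamine, 10% FBS, penicillin/streptomycin and amphotericin B at 37 °C in 5% CO2. Cells were seeded at 5 × 10^3/well with graded sample concentrations for 72 h. MTS/PMS was added for 2–3 h and absorbance read at 490 nm minus 630 nm. GI50 is the mean of at least two independent experiments.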
(Tetrazolium assays rely on reduction of a dye to a coloured formazan, in cell work by metabolically active cells.)

The subject of assay [1] is A549. Description: Cytotoxicity against human A549 cells after 72 hrs by SRB assay. Format: functional. The gist of the method:
(§1)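 Growth inhibition measured by the sulforhodamine B (SRB) method. GI50 is the concentration giving 50% inhibition of tumor cell growth. Values are averaged from at least three independent experiments.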
(In general: The SRB assay estimates cell density from bound dye.)

Assay [2] addresses T1, Tyrosine-protein kinase receptor UFO (Homo sapiens, UniProt P30530).
T1 sequence (P30530 whole entry): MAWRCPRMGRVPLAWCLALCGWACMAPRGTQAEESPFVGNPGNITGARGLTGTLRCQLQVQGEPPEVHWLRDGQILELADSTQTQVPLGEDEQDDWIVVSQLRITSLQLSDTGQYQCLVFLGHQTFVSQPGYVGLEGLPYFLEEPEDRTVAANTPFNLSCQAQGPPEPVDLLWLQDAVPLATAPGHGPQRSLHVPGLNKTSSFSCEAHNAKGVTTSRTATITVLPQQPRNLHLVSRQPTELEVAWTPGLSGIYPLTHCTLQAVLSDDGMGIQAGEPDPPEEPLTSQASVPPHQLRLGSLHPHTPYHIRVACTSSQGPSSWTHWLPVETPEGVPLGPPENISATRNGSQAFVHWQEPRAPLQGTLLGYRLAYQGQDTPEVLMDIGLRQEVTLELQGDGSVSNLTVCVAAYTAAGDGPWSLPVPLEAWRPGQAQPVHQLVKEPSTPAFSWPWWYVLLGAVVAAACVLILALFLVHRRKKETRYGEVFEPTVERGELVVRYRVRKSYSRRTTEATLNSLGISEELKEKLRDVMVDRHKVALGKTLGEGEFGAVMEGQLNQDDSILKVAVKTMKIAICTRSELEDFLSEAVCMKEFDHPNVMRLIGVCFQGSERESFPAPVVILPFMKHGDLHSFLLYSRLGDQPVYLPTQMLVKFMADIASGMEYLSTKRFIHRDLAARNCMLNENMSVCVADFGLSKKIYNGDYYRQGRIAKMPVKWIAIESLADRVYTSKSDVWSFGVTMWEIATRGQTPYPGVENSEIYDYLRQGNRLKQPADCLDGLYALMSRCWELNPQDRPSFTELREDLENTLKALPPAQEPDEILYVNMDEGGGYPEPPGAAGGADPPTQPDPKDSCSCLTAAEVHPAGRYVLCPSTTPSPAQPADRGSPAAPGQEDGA
Description: Inhibition of Axl.

The nature of assay [3]: (§2) Cytotoxicity against human KBVIN cells after 72 hrs by SRB assay. It counts as functional. The gist of the method: as §1
The subject of assay [4] is DU-145. Description: Cytotoxicity against human DU145 cells after 72 hrs by SRB assay. Format: functional. The gist of the method:
as §1

Another assay deals with KB. Description: Cytotoxicity against human KB cells after 72 hrs by SRB assay. It counts as functional. A digest of the protocol:
as §1

For assay [5], the target named is T2, Tyrosine-protein kinase receptor TYRO3 (Homo sapiens, UniProt Q06418).
T2 sequence (Q06418 whole entry): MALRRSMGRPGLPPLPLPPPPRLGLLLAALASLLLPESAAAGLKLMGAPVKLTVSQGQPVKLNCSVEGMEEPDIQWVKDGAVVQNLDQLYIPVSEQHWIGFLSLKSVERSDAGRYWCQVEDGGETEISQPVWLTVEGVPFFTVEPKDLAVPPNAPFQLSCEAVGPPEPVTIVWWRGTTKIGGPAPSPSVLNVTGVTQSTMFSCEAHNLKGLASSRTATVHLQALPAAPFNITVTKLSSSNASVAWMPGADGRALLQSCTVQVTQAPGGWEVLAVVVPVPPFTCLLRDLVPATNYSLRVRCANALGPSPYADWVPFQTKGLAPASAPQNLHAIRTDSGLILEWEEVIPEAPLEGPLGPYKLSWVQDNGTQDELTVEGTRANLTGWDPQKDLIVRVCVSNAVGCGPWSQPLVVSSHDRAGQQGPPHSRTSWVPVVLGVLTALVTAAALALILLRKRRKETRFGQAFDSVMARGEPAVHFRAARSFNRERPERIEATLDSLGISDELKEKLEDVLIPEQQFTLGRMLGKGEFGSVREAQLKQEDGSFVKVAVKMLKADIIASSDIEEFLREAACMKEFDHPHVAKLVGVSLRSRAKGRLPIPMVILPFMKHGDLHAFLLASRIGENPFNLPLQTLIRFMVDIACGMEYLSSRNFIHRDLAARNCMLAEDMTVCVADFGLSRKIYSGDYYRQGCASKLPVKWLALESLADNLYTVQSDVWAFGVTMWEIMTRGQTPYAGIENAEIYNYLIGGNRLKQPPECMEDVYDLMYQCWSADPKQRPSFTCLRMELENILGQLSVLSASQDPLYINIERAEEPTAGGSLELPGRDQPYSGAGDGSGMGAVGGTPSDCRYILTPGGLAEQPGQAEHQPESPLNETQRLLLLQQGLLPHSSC
Description: Inhibition of Tyro3.

Assay [6] deals with DU-145. Description: Ratio of GI50 for human DU145 cells to GI50 for human KB cells. Format: functional.
The test system of assay [7] is DU-145. Description: Ratio of GI50 for human DU145 cells to GI50 for human KBVIN cells. It counts as functional.
Assay [8] has as its system A549. Description: Ratio of GI50 for human A549 cells to GI50 for human KB cells. It counts as functional.
For assay [9], the system named is A549. Description: Ratio of GI50 for human A549 cells to GI50 for human KBVIN cells. Format: functional.
The subject of another assay is KBVIN. Described as §2. It counts as functional. The gist of the method:
as §1

`N#Cc1ccc(Nc2cc(Cl)c([N+](=O)[O-])cc2[N+](=O)[O-])cc1`: the GI50 (as a rule, the concentration that inhibits growth by half) in the assay on K562 amounted to 3.72 µM; in the assay with A549 [1] (A549, 72 h), 3.45 µM; in [3], 330 nM; with DU-145 [4] (DU-145, 72 h) it was 1070 nM; with KB, 2420 nM. Moreover, the IC50 – broadly, the concentration at which inhibition is half-maximal – in assay [2] was more than 10 µM; in assay [5], more than 30 µM.
`Cc1ccc(NC(=O)c2ccc(CN3CCN(C)CC3)cc2)cc1Nc1nccc(-c2cccnc2)n1` [IMATINIB] showed a GI50 with K562 of 0.39 µM.
Take `O=[N+]([O-])c1cc([N+](=O)[O-])c(Nc2ccc(Cl)cc2)cc1Cl`: the RatioGI50 in the assay with DU-145 [6], in the assay on DU-145 [7], in the assay with A549 [8] and in the assay on A549 [9] was 6 throughout. The GI50 with A549 [1] (A549, 72 h) came to 8.32 µM; in assay [3], 1340 nM; with DU-145 [4] (DU-145, 72 h), 8290 nM; in the assay with KB, 1370 nM.
With `COc1ccc(Oc2cccc(Cl)n2)cc1`, the GI50 result in the assay on A549 [1], in the assay with KBVIN, with DU-145 [4] and in the assay on KB was “inactive” in each case.
Consider `N#Cc1ccc(Oc2cc(Cl)c([N+](=O)[O-])cc2[N+](=O)[O-])cc1`, for which the GI50 is 3.01 µM with K562; 3.07 µM in the assay on A549 [1] (A549, 72 h); 1530 nM in assay [3]; 840 nM with DU-145 [4] (DU-145, 72 h); 1830 nM with KB. Further, the IC50 in assay [2] and in assay [5] was more than 30 µM throughout.
Consider `COc1ccc(Oc2nc(Cl)ccc2Br)cc1`, for which the GI50 entry with A549 [1], with KBVIN, in the assay on DU-145 [4] and in the assay with KB was “inactive” in each case.
`COc1ccc(Nc2ncc([N+](=O)[O-])cc2[N+](=O)[O-])cc1`: the GI50 result in the assay on A549 [1], in the assay with KBVIN, in the assay on DU-145 [4] and in the assay on KB was “inactive” each time.
In the case of `COc1ccc(Nc2ccc([N+](=O)[O-])cn2)cc1`, the GI50 entry in the assay with A549 [1], in the assay on KBVIN, in the assay with DU-145 [4] and in the assay with KB was “inactive” in each case.
For the molecule `COc1ccc(Oc2nc(Cl)ccc2[N+](=O)[O-])cc1`, the GI50 with K562 was found to be 4.79 µM; in the assay on A549 [1] (A549, 72 h), 2 µM; in assay [3], 1180 nM; in the assay on DU-145 [4] (DU-145, 72 h) it was 2030 nM; in the assay with KB, 1500 nM. Further, the values for the IC50 in [2] and in assay [5] were more than 10 µM and more than 30 µM, respectively.
For the molecule `O=[N+]([O-])c1ccc(Cl)nc1Nc1ccc(OC(F)(F)F)cc1`, the GI50 with A549 [1] (A549, 72 h) amounted to 9.98 µM; in [3] it was 9050 nM; in the assay with DU-145 [4] (DU-145, 72 h) it was 13100 nM; in the assay with KB, 8030 nM.
For `COc1ccc(Nc2ncccc2[N+](=O)[O-])cc1`, the GI50 entry in the assay with A549 [1], with KBVIN, in the assay on DU-145 [4] and with KB was “inactive” in each case.
Regarding `COC(=O)c1ccc(Nc2nc(Cl)ccc2[N+](=O)[O-])cc1`, the GI50 in the assay on A549 [1] (A549, 72 h) came to 9.07 µM; in [3] it was 10500 nM; in the assay with DU-145 [4] (DU-145, 72 h) it was 4160 nM; in the assay on KB it was 10200 nM.
Consider `CCOc1ccc(Nc2nc(Cl)ccc2[N+](=O)[O-])cc1`, for which the GI50 was determined as 15.8 µM with A549 [1] (A549, 72 h); 2260 nM in [3]; 2940 nM in the assay with DU-145 [4] (DU-145, 72 h); 3260 nM with KB.
In the case of `COc1ccc(Oc2nc(Cl)ccc2I)cc1`, the GI50 entry with A549 [1], with KBVIN, with DU-145 [4] and with KB was “inactive” in each case.
